Results taken from ChEMBL document CHEMBL1123406, “Synthesis and evaluation of 2,3-dihydrobenzofuran analogues of the hallucinogen 1-(2,5-dimethoxy-4-methylphenyl)-2-aminopropane: drug discrimination studies in rats” (1986).
Activity calls are given as the source filed them. The calls are words filed in the database; no cut-off is given here.

Experiments:
Rattus norvegicus [1] = species: Rattus norvegicus; test: Compound was evaluated for the drug discrimination assay and the ED50 (potency) was determined; format: functional
Outline: (§1)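 Male Sprague–Dawley rats (200-240 g, housed singly) trained in a two-lever operant task to discriminate ip saline from LSD tartrate 0.08 mg/kg. Reinforcement was 45 mg food pellets on an FR50 schedule, with 15-min daily training sessions. Test drugs were given 30 min before testing. A test ended at 50 responses on either lever or at 5 min; rats not completing 50 presses were scored disrupted and excluded.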

Rattus norvegicus [2] = test: Percentage responding on LSD lever at dose 0.5 mg/kg; format: functional; outline: as §1
Rattus norvegicus [3] = test: Percentage responding on LSD lever at dose 16.0 mg/kg; format: functional; outline: as §1
Rattus norvegicus [4] = test: Percentage responding on LSD lever at dose 2.0 mg/kg; format: functional; outline: as §1
Rattus norvegicus [5] = test: Percentage responding on LSD lever at dose 4.0 mg/kg; format: functional; outline: as §1
Rattus norvegicus [6] = test: Percentage responding on LSD lever at dose 8.0 mg/kg; format: functional; outline: as §1
Rattus norvegicus [7] = test: Number of rats responding on LSD lever/number of rats treated at dose 4.0 mg/kg; 8/8; format: functional, organism-based; set-up: dose 4 mg/kg; outline: as §1
Rattus norvegicus [8] = test: Number of rats responding on LSD lever/number of rats treated at dose 0.5 mg/kg; 1/8; format: functional, organism-based; set-up: dose 0.5 mg/kg; outline: as §1
Rattus norvegicus [9] = test: Number of rats responding on LSD lever/number of rats treated at dose 1.0 mg/kg; 4/8; format: functional, organism-based; set-up: dose 1 mg/kg; outline: as §1
Rattus norvegicus [10] = test: Number of rats responding on LSD lever/number of rats treated at dose 2.0 mg/kg; 6/8; format: functional, organism-based; set-up: dose 2 mg/kg; outline: as §1
Rattus norvegicus [11] = test: Number of rats responding on LSD lever/number of rats treated at dose 3.0 mg/kg; 8/10; format: functional, organism-based; set-up: dose 3 mg/kg; outline: as §1
Rattus norvegicus [12] = test: Percentage responding on LSD lever at dose 1.0 mg/kg; format: functional; outline: as §1
Rattus norvegicus [13] = test: Percentage responding on LSD lever at dose 3.0 mg/kg; format: functional; outline: as §1
Rattus norvegicus [14] = test: Number of rats responding on LSD lever/number of rats treated at dose 4.0 mg/kg; 5/8; format: functional, organism-based; set-up: dose 4 mg/kg; outline: as §1
Rattus norvegicus [15] = test: Number of rats responding on LSD lever/number of rats treated at dose 8.0 mg/kg; 6/8; format: functional, organism-based; set-up: dose 8 mg/kg; outline: as §1
Rattus norvegicus [16] = test: Number of rats responding on LSD lever/number of rats treated at dose 10.0 mg/kg; 10/12; format: functional, organism-based; set-up: dose 10 mg/kg; outline: as §1
Rattus norvegicus [17] = test: Number of rats responding on LSD lever/number of rats treated at dose 0.25 mg/kg; 1/8; format: functional, organism-based; set-up: dose 0.25 mg/kg; outline: as §1
Rattus norvegicus [18] = test: Number of rats responding on LSD lever/number of rats treated at dose 1.0 mg/kg; 1/8; format: functional, organism-based; set-up: dose 1 mg/kg; outline: as §1
Rattus norvegicus [19] = test: Percentage responding on LSD lever at dose 0.25 mg/kg; format: functional; outline: as §1
Rattus norvegicus [20] = test: Percentage responding on LSD lever at dose 10.0 mg/kg; format: functional; outline: as §1

COc1cc2c(cc1CC(C)N)OC(C)C2 (stereo not drawn)
ED50 (Rattus norvegicus [1]): 5.5 mg/kg | Responding (Rattus norvegicus [2]): 0% | Responding (Rattus norvegicus [3]): 88% | Responding (Rattus norvegicus [4]): 0% | Responding (Rattus norvegicus [5]): 38% | Responding (Rattus norvegicus [6]): 63%

COc1cc2c(cc1CC(C)N)OCO2 (stereo not drawn)
Activity (Rattus norvegicus [7]): Active | Activity (Rattus norvegicus [8]): inactive | Activity (Rattus norvegicus [9]): Weak activity | Activity (Rattus norvegicus [10]): Weak activity | Activity (Rattus norvegicus [11]): Active | ED50 (Rattus norvegicus [1]): 1.71 mg/kg | Responding (Rattus norvegicus [2]): 13% | Responding (Rattus norvegicus [12]): 50% | Responding (Rattus norvegicus [4]): 75% | Responding (Rattus norvegicus [13]): 80% | Responding (Rattus norvegicus [5]): 100%

COc1cc2c(cc1CC(C)N)OCC2 (stereo not drawn)
Activity (Rattus norvegicus [14]): Weak activity | Activity (Rattus norvegicus [15]): Weak activity | Activity (Rattus norvegicus [16]): Active | Activity (Rattus norvegicus [17]): inactive | Activity (Rattus norvegicus [18]): inactive | ED50 (Rattus norvegicus [1]): 2.12 mg/kg | Responding (Rattus norvegicus [19]): 13% | Responding (Rattus norvegicus [12]): 13% | Responding (Rattus norvegicus [20]): 83% | Responding (Rattus norvegicus [5]): 63% | Responding (Rattus norvegicus [6]): 75%
